Results as given in ChEMBL document CHEMBL1157262, “A pyrimidine-beta-carboline and other alkaloids from Annona foetida with antileishmanial activity” (J Nat Prod, 2006).

Legend:
Leishmania guyanensis = assay: Antileishmanial activity against Leishmania guyanensis MHOM/BR/95/IOCL-2092 promastigotes after 24 hrs; format: functional, organism-based
Procedure, shortened: (§1)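 Promastigotes grown in Schneider's Drosophila medium with 20% (v/v) heat-inactivated FCS, harvested late-log; log-phase cells at 4.0 × 10⁶ cells/mL in 96-well trays, 26 °C, 95% air/5% CO₂. Compounds in DMSO, 160–0.16 μg/mL, triplicate per concentration. Viability counted by Neubauer chamber after 24 h; IC50 = concentration inhibiting growth 50%. Pentamidine positive control.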

Leishmania braziliensis = assay: Antileishmanial activity against Leishmania braziliensis MHOM/BR/95/IOCL-2033 promastigotes after 24 hrs; format: functional, organism-based; procedure, shortened: as §1

Compound	IC50 (Leishmania guyanensis) [µM]	IC50 (Leishmania braziliensis) [µM]
O=C1c2ccccc2-c2c3c(cc4ccnc1c24)OCO3 [LIRIODENINE]	21.5	58.5
N=C(N)c1ccc(OCCCCCOc2ccc(C(=N)N)cc2)cc1 [PENTAMIDINE]	0.9	2.9

The next lines start with the values.

IC50 (Leishmania guyanensis) [µM]	IC50 (Leishmania braziliensis) [µM]	Compound
104	321	COc1c(OC)c2c3c(nccc3c1OC)C(=O)c1ccccc1-2 [HOMOMOSCHATOLINE]
438	253	Nc1nccc(-c2nccc3c4ccccc4n(O)c23)n1
> 613	34.8	Nc1nccc(-c2nccc3c2[nH]c2ccccc23)n1 [ANNOMONTINE]
